Laboratory results taken from ChEMBL document CHEMBL1127414 (J Med Chem, 1994).
pIC50: −log10 of the molar value. Values after ≈ are worked out from the molar mass of the structure shown.

Columns and labels:
Squalene synthase [1] = target: T1, Squalene synthase (Rattus norvegicus, UniProt Q02769); assay: Tested for inhibition against squalene synthase enzyme in rat liver
T1 sequence (Q02769 whole entry): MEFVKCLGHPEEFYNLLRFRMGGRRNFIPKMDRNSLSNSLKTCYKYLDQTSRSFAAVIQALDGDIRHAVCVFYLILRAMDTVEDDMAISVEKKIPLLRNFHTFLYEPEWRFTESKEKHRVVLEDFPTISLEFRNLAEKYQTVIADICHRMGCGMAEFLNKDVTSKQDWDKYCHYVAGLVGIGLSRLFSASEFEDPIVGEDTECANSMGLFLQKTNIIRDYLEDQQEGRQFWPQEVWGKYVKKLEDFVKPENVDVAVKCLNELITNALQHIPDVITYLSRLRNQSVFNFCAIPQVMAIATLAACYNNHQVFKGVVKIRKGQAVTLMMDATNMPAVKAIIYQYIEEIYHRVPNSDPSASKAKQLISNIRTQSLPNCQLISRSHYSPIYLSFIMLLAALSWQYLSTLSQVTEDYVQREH

HepG2 [2] = assay: Concentration of compound required to inhibit cholesterol synthesis in Hep G2 cells relative to control (IC50 of L-694,599); type: functional, Homo sapiens
Procedure, shortened: (§1)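 Hep G2 cells held 2 days in lipoprotein-depleted FBS to stimulate sterol synthesis, then given inhibitor in serum-free medium for 2 h. 15 μCi [5-3H]mevalonate (0.2 mCi/mmol) added for 1 h. Cells washed and saponified, and radioactivity counted by scintillation.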

HepG2 [3] = assay: Concentration required to inhibit cholesterol synthesis in Hep G2 cells; type: functional, cell-based; details: Homo sapiens; procedure, shortened: as §1
[4] = target: T2, Squalene synthase (Rattus norvegicus) (UniProt Q02769); assay: Concentration required to inhibit rat liver squalene synthase enzyme relative to control (L-694,599)
T2 sequence (whole entry): T1 sequence (Q02769 whole entry)
Procedure, shortened: (§2)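 Enzyme from rat liver. […] Inhibitors added in DMSO (0.3% final) as 3-fold serial dilutions, usually up to 30 ng/mL (about 40 nM). IC50 read from % inhibition vs log concentration.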

Squalene synthase [5] = target: T1, Squalene synthase; assay: Concentration required for inhibition of rat liver squalene synthase enzyme at 161 nM; NA = not active
[6] = target: T3, Squalene synthase (Mus musculus) (UniProt P53798); assay: Tested for the effective dose required for the incorporation of [5-3H]-mevalonolactone into cholesterol by in vivo mouse assay by peroral administration; type: functional, organism-based
T3 sequence (whole entry): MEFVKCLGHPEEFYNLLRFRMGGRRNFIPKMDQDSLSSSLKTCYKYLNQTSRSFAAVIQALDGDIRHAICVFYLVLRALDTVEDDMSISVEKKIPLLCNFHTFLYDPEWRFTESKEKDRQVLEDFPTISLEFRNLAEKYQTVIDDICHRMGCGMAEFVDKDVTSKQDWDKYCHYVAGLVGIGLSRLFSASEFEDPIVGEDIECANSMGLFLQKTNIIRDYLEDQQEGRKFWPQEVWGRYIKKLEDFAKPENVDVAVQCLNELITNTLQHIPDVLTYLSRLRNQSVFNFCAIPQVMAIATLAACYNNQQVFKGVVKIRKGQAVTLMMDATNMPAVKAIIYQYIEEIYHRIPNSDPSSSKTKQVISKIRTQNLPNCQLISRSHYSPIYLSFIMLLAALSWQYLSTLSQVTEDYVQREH
Procedure, shortened: (§3)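 Female Swiss Webster mice (~25 g), six per group, dosed po by gavage with inhibitor suspended in 5% emulphor. 30 min later, 0.5 μCi/mouse [5-3H]mevalonolactone in saline given sc. Livers removed 30 min after that and saponified in KOH/EtOH overnight at 55 °C, then petroleum-ether extracted. Nonsaponifiable dpm counted. Compounds first tested at a single dose (typically 12 or 24 mg/kg).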

Squalene synthase [7] = target: T1, Squalene synthase; assay: Concentration required for inhibition of rat liver squalene synthase enzyme at 161 nM; Not active
Mus musculus [8] = assay: Tested for its ability to inhibit the incorporation of [5-3H]-mevalonolactone into cholesterol by in vivo mouse assay by peroral administration at a dose of 12 mg/kg; type: functional; details: route oral; procedure, shortened: as §3
Cryptococcus neoformans [9] = assay: Concentration required to inhibit growth of MY 1051 strain of Cryptococcus neoformans; type: functional
Procedure, shortened: (§4)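 Broth microdilution against a panel of clinically relevant fungal strains. Read-out was the minimum fungicidal concentration in μg/mL.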

Aspergillus fumigatus = assay: Concentration required to inhibit growth of MF 4839 strain of Aspergillus fumigatus; type: functional; procedure, shortened: as §4
HepG2 [10] = assay: Concentration required to inhibit cholesterol synthesis in Hep G2 cells relative to control (IC50 of L-694,599); type: functional, Homo sapiens; procedure, shortened: as §1
[11] = test system: squalene synthase (Saccharomyces cerevisiae); assay: Compound required to inhibit 50% activity of yeast squalene synthase enzyme relative to control (L-694,599)
Candida tropicalis = assay: Concentration required to inhibit growth of MY 1012 strain of Candida tropicalis; type: functional; procedure, shortened: as §4
Candida albicans [12] = assay: Concentration required to inhibit growth of MY 1750 strain of Candida albicans; type: functional; procedure, shortened: as §4
Candida parapsilosis = assay: Concentration required to inhibit growth of MY 1010 strain of Candida parapsilosis; type: functional; details: Lodderomyces parapsilosis; procedure, shortened: as §4
Cryptococcus neoformans [13] = assay: Concentration required to inhibit growth of MY 2061 strain of Cryptococcus neoformans; type: functional; procedure, shortened: as §4
Mus musculus [14] = assay: Tested for its ability to inhibit the incorporation of [5-3H]-mevalonolactone into cholesterol by in vivo mouse assay by peroral administration at a dose of 40 mg/kg; type: functional; details: route oral; procedure, shortened: as §3
Candida albicans [15] = assay: Concentration required to inhibit growth of MY 1055 strain of Candida albicans; type: functional; procedure, shortened: as §4
Trichophyton benhamiae = assay: Concentration required to inhibit growth of MF 4864 strain of Trichophyton mentagrophytes; type: functional, Arthroderma benhamiae; procedure, shortened: as §4
Mus musculus [16] = assay: Tested for its ability to inhibit the incorporation of [5-3H]-mevalonolactone into cholesterol by in vivo mouse assay by peroral administration at a dose of 6 mg/kg; type: functional; details: route oral; procedure, shortened: as §3
[17] = target: T2, Squalene synthase (Rattus norvegicus); assay: concentration required to inhibit rat liver squalene synthase enzyme relative to control (L-694,599); procedure, shortened: as §2
[18] = test system: squalene synthase (Saccharomyces cerevisiae); assay: compound required to inhibit 50% activity of yeast squalene synthase enzyme relative to control (L-694,599).
Mus musculus [19] = assay: Ability to inhibit the incorporation of [5-3H]-mevalonolactone into cholesterol by in vivo mouse assay by peroral administration at a dose of 24 mg/kg; type: functional; details: route oral; procedure, shortened: as §3

SMILES | pIC50 (Squalene synthase [1]) | pIC50 (HepG2 [3]) | ED50 [6] | MFC (Cryptococcus neoformans [9]) | MFC (Aspergillus fumigatus) | MFC (Candida tropicalis) | MFC (Candida albicans [12]) | MFC (Candida parapsilosis) | MFC (Cryptococcus neoformans [13]) | MFC (Candida albicans [15]) | further results
C=C(CCC12OC(C(=O)O)C(O)(C(=O)O)C(C(=O)O)(O1)[C@H](OC(=O)CCCCCCC)[C@H]2O)[C@@H](OC(C)=O)[C@H](C)Cc1ccccc1 (stereo partly specified) | 9.18 | 5.02 | – | – | – | – | – | – | – | – | Relative activity (HepG2 [2]): 0.57; Relative activity [4]: 0.17
C=C(CCC12OC(C(=O)O)C(OCCCCCCCCCCCOc3ccccc3)(C(=O)O)C(C(=O)O)(O1)[C@H](OCCCCCCCCCCCOc1ccccc1)[C@H]2O)[C@@H](OC(C)=O)[C@H](C)Cc1ccccc1 (stereo partly specified) | – | – | – | – | – | – | – | – | – | – | IC50 (Squalene synthase [5]): Not Active
C=C(CCC12OC(C(=O)O)C(O)(C(=O)O)C(C(=O)O)(O1)[C@H](OC(=O)CCC(=O)O)[C@H]2O)[C@@H](OC(C)=O)[C@H](C)Cc1ccccc1 (stereo partly specified) | – | – | > 12 mg/kg | – | – | – | – | – | – | – | IC50 (Squalene synthase [7]): Not Active; inhibition in vivo at 12 mg/kg (Mus musculus [8]): -20%
C=C(CCC12OC(C(=O)O)C(O)(C(=O)O)C(C(=O)O)(O1)[C@H](OC(=O)CCCCCCCCCCC)[C@H]2O)[C@@H](OC(C)=O)[C@H](C)Cc1ccccc1 (stereo partly specified) | 9.10 | 5.77 | – | 2 µg/mL (≈ 2.77 µM) | 8 µg/mL (≈ 11.1 µM) | 8 µg/mL (≈ 11.1 µM) | 8 µg/mL (≈ 11.1 µM) | 8 µg/mL (≈ 11.1 µM) | 0.12 µg/mL (≈ 0.166 µM) | 4 µg/mL (≈ 5.55 µM) | Relative activity (HepG2 [10]): 3.24; Relative activity [11]: 3.13; inhibition in vivo at 40 mg/kg (Mus musculus [14]): 20%; MFC (Trichophyton benhamiae): 4 µg/mL (≈ 5.55 µM); Relative activity [4]: 0.29
C=C(CCC12OC(C(=O)O)C(O)(C(=O)O)C(C(=O)O)(O1)[C@H](O/C(S)=N/C(C)C)[C@H]2O)[C@@H](OC(C)=O)[C@H](C)Cc1ccccc1 (stereo partly specified) | – | – | > 6 mg/kg | – | – | – | – | – | – | – | inhibition in vivo at 6 mg/kg (Mus musculus [16]): 9%; Relative activity [17]: 0.01
C=C(CCC12OC(C(=O)O)C(O)(C(=O)O)C(C(=O)O)(O1)[C@H](OC(=O)OCCCCCCCCCCCOc1ccccc1)[C@H]2O)[C@@H](OC(C)=O)[C@H](C)Cc1ccccc1 (stereo partly specified) | 10.40 | 5.62 | – | 8 µg/mL (≈ 9.65 µM) | 0.15 µg/mL (≈ 0.181 µM) | 0.5 µg/mL (≈ 0.603 µM) | 0.5 µg/mL (≈ 0.603 µM) | 4 µg/mL (≈ 4.83 µM) | 16 µg/mL (≈ 19.3 µM) | > 128 µg/mL | Relative activity (HepG2 [10]): 3.46; Relative activity [17]: 3; Relative activity [18]: 6.07; inhibition in vivo at 40 mg/kg (Mus musculus [14]): 12%
C=C(CCC12OC(C(=O)O)C(O)(C(=O)O)C(C(=O)O)(O1)[C@H](OC(=O)NCCCCCCCCCC)[C@H]2O)[C@@H](OC(C)=O)[C@H](C)Cc1ccccc1 (stereo partly specified) | – | 5.44 | – | 4 µg/mL (≈ 5.54 µM) | 32 µg/mL (≈ 44.3 µM) | 16 µg/mL (≈ 22.2 µM) | 4 µg/mL (≈ 5.54 µM) | 8 µg/mL (≈ 11.1 µM) | 0.5 µg/mL (≈ 0.693 µM) | 8 µg/mL (≈ 11.1 µM) | inhibition in vivo at 24 mg/kg (Mus musculus [19]): 4%; MFC (Trichophyton benhamiae): 2 µg/mL (≈ 2.77 µM)
C=C(CCC12OC(C(=O)O)C(O)(C(=O)O)C(C(=O)O)(O1)[C@H](OC(=O)C(C)(C)C)[C@H]2O)[C@@H](OC(C)=O)[C@H](C)Cc1ccccc1 (stereo partly specified) | – | – | > 12 mg/kg | – | – | – | – | – | – | – | IC50 (Squalene synthase [7]): Not Active; inhibition in vivo at 12 mg/kg (Mus musculus [8]): -2%
